Measured values collected from several papers.
Compare with care: the assays were run in different laboratories.
Target: Tyrosine-protein kinase Tec (TEC, Homo sapiens, UniProt P42680)
Sequence (P42680 1-631, as in one of the studies): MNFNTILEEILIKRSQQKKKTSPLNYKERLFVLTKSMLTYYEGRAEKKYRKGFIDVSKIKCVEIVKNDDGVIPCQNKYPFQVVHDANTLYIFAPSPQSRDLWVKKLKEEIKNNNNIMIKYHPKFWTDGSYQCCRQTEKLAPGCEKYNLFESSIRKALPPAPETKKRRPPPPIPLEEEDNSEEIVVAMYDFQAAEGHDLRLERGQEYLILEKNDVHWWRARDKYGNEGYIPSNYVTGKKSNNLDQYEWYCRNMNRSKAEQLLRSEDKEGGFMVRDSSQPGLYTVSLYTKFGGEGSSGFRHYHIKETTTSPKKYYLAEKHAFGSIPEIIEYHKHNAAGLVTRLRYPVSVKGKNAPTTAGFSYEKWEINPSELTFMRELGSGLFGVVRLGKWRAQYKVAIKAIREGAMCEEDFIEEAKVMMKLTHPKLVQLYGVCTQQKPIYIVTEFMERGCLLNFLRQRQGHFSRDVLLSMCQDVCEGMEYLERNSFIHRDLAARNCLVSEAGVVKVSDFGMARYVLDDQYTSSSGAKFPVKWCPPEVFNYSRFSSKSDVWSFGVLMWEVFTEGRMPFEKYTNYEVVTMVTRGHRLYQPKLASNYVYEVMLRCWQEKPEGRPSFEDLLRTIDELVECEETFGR

The remaining binding of CN(C)c1nccc(-c2cnc3ncccn23)n1 is reported as 100% (binding; 1 µM).
O=C(NCCCN1CCOCC1)c1ccc(Nc2ncc(Cl)c(-c3ccc(Cl)s3)n2)cc1 has a remaining binding of 100% (binding, competition with immobilised ligand; 1 µM).
For CCN1CCN(Cc2ccc(C(=O)Nc3ccc(C)c(Oc4ccc5c(c4)CC(=O)N5)c3)cc2C(F)(F)F)CC1, the remaining binding was 98% (binding, competition with immobilised ligand; 1 µM).
For COc1cnc(Nc2cccc(S(N)(=O)=O)c2)nc1N1CCN(c2ccccc2)CC1, the remaining binding was 85% (binding, competition with immobilised ligand; 1 µM).
C[C@@H](c1ccc(-n2cnc3c(N)ncnc32)cc1)N1CCc2nn(C)c(Cc3ccccc3)c2C1=O has a remaining binding of 63% (binding, competition with immobilised ligand; 0.1 µM).
For O=C(Nc1c[nH]nc1C(=O)NC1CCNCC1)c1cc(F)cc(F)c1, the remaining binding was 100% (binding, competition with immobilised ligand; 1 µM).
Nc1ncc2c(n1)-c1c([nH]c3ccc(C#CC4CC4)cc13)CCCC2 has a remaining binding of 100% (binding, competition with immobilised ligand; 1 µM).
The remaining binding of C[C@@]1(Cc2ccc(C#N)cc2)C(=O)N(c2cc(Cl)cc(Cl)c2)c2ncc(C(=O)NC3(c4nc(C5CCC5)no4)CC3)n21 is reported as 92% (cell-free assay, competition with immobilised ligand; 1 µM).
CN(C)c1nccc(-c2cnn3ncccc23)n1 has a remaining binding of 90% (binding; 1 µM).
The remaining binding of CSc1cccnc1N1CCN(Cc2nc3ccccc3[nH]2)CC1 is reported as 90% (binding, competition with immobilised ligand; 1 µM).
For Cc1cnc(Nc2ccc(C(=O)N3CCC(N4CCCC4)CC3)cc2)nc1-c1cc2ccccc2s1, the remaining binding was 100% (binding, competition with immobilised ligand; 1 µM).
CS(=O)(=O)c1cc(C2(NC(=O)c3cncc4c3cnn4-c3ccc(F)cc3)CC2)ccn1 gave a remaining binding of 99% (cell-free assay, competition with immobilised ligand; 1 µM).
With Cc1cnn2ncc(-c3ccnc(N(C)C)n3)c2c1 the remaining binding was 100% (binding; 1 µM).
With CCCCN(CCCC)C(=O)CN1C[C@@H](c2cc(OC)c3c(c2)OCO3)[C@H](C(=O)O)[C@H]1CC(C)(C)CCC the remaining binding was 100% (cell-free assay, competition with immobilised ligand; 1 µM).
With FC(F)(F)Oc1cccc(-c2cnc3ccc(-c4ccncc4)nn23)c1 the remaining binding was 99% (binding, competition with immobilised ligand; 5 µM).
CC1CCCN1c1nccc(-c2cnn3ncccc23)n1 (stereo not drawn) has a remaining binding of 100% (binding; 1 µM).
The remaining binding of CCS(=O)(=O)c1cc2cc(C[C@@](O)(CC(C)(C)c3ccc(F)cc3C(N)=O)C(F)(F)F)[nH]c2cn1 is reported as 100% (cell-free assay, competition with immobilised ligand; 1 µM).
For N[C@H]1CCN(c2nccc(-c3cnn4ncccc34)n2)C1, the remaining binding was 100% (binding; 1 µM).
The remaining binding of O=C(c1ccc(Nc2ncc(Cl)c(-c3ccc(Cl)s3)n2)cc1)N1CCC(N2CCCC2)CC1 is reported as 100% (binding, competition with immobilised ligand; 1 µM).
For CN(c1nccc(-c2cnn3ncccc23)n1)C1CC1, the remaining binding was 100% (binding; 1 µM).
With CCC(=O)N[C@H]1CC[C@@H](C(=O)N(C)c2ccc(-c3nc4ccccc4o3)cc2)C1 the remaining binding was 100% (cell-free assay, competition with immobilised ligand; 1 µM).
